Mdm2-MdmX inh: inhibitors of human Mdm2/MdmX interaction | SaOS-2 split-luciferase Mdm2/MdmX complementation, luminescence | inhibition, % at 8 µM | hit rate 3% among 330,000;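 active = inhibition of at least 50% at 8 µM in the primary screen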
Calb FLC: C. albicans growth modulation with fluconazole; C. albicans CaCi-2 (fluconazole-resistant clinical isolate) + fluconazole, Alamar Blue growth, 48 h; AID 1979; growth inhibition, % (concentration not given with the values); hit rate 0.57% among 300,000;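 active = growth inhibition above about 58% in most replicates, limit read from the data, passing the limit was not always enough; inconclusive = exactly half the replicates above a set limit; inactive = most replicates below a set limit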;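 also: all wells also contain fluconazole at 8 µg/ml as a sub-toxic cotreatment; 0% = median of DMSO wells and 100% = median of geldanamycin control wells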
T cruzi repl: T. cruzi replication inhibition. hit rate 1.4% among 300,000. inhibition, % (test concentration not listed). T. cruzi beta-gal in NIH3T3, luminescence, 90 h. AID 1885;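 active = mean inhibition across valid replicates above about 55%, limit read from the data; inconclusive = mean below that limit but half or more replicates reach it; inactive = mean below it, under half of replicates reach it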;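 also: signal also drops with host cell toxicity which is not excluded here; 0% = plate median of DMSO wells and 100% = zero luminescence signal; higher percent means less beta-gal luminescence so fewer parasites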
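System – NIH/3T3 host cells with β-galactosidase reporter T. cruzi · Doses – single 50 nL compound addition per well in DMSO · Reagent – 5000 T. cruzi trypomastigotes/well · Medium – Low-serum DMEM with 2% FBS · Timing – ≥90 h infection period, 3 h prior cell attachment · Evaluation – parasite load inhibition, % · Technique – GalScreen luminescence, 60 min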
SKKanGAS inh: blocks kanamycin growth of S. pyogenes SKKanGAS strain. BacTiter-Glo, 6 h. inhibition, % at 7.5 µM. hit rate 1.3% among 300,000. AID 1662;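 active = mean replicate score, as percent of positive control median, at least 50; inconclusive = mean below 50 but one replicate at or above 50; inactive = mean and every replicate below 50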;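 also: strain carries kanamycin resistance gene driven by streptokinase promoter and grows in 40 µg/ml kanamycin; loss of luminescence reflects streptokinase promoter inhibition or plain growth inhibition; 0% = median of DMSO wells and 100% = positive control at its reference dose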
Beta cell apopt: blocks beta cell apoptosis; hit rate 0.8% among 300,000; protection from apoptosis, % (no concentration beside the values); INS-1E cytokine-induced death, ATP luminescence, 48 h; percent of positive-control rescue, neutral wells zero;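 active = Every replicate reaches about 75%, or at least half do and their mean reaches it too, limit read from the data; inconclusive = At least half of replicates reach the limit but their mean does not; inactive = Under half of replicates reach the limit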;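 also: 0% = cytokine-treated negative control wells and 100% = positive control rescue; higher means more ATP so stronger rescue from cytokine killing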
CSC inhib: blocks cancer stem cells | hit rate 1.1% among 300,000 | AID 2717 | cancer stem cell-like cells viability, luminescence | inhibition, % at 7.5 µM; in the data active = inhibition above about 75%; inconclusive = no clear call, values can overlap the other calls; tested in HMLE shEcad cells
The depositor's hits bear a star; ? = inconclusive; · = no result given. Only some compounds are listed: those with a hit (about 5.7% of all), similar ones and a draw of the others.

SMILES	Mdm2-MdmX inh	Calb FLC	T cruzi repl	SKKanGAS inh	Beta cell apopt	CSC inhib
O=[N+]([O-])c1cccc(C2NCC(c3ccccc3Cl)c3c2[nH]c2ccccc32)c1 (stereo unspecified)	29	-5	45	21	9	131*
C/C(=N\NC(=O)c1cc(-c2cccc(OC(C)C)c2)nc2ccccc12)c1cccnc1	22	-17	63*	25	2	-3
COC(=O)c1cc(OC)nc2c1c(=O)n(C)c(=O)n2C	0	2	-10	14	1	-6
Cc1cccc(C)c1OCCSc1nc2ccccc2n1CC(=O)O	20	1	-3	2	·	-6
C[C@H](CO)N1C[C@H](C)[C@@H](CN(C)CC2CCCCC2)Oc2c(NS(=O)(=O)c3ccc(F)cc3)cccc2C1=O	4	·	·	·	-5	·
COc1ccc(NS(=O)(=O)c2ccc(-c3coc(C)n3)cc2)cc1OC	18	?	-36	-1	107*	0
COc1ccc(/C=C/C(=O)OCCCN(C)C)cc1	9	-20	57*	2	-6	-3
COc1ccc(NC(=O)CN(C)C(=O)/C=C/c2cn(-c3ccccc3)nc2-c2ccc(C)cc2)cc1	20	0	72*	58*	7	11
O=C(CC1CCCC1)N1CCN(S(=O)(=O)c2ccccc2)CC1	26	·	·	·	0	·
COc1ccccc1CNC(=O)c1ccc(-c2ccccc2Cl)o1	-16	6	-2	52*	13	35
Cc1oc(-c2ccc(F)cc2)nc1CN(Cc1ccccn1)CC1CCCO1 (stereo unspecified)	17	-8	1	61*	-5	1
CCOC(=O)Cc1csc(NC(=O)CSc2nnc(-c3ccncc3)o2)n1	-29	106*	6	1	4	-5
S=C(Nc1ccc(Oc2ccccc2)cc1)NC1CCCCCC1	·	-9	11	18	6	95*
COCCCC1CCN(C(=O)C2CCC(=O)N(CC3CCCCC3)C2)CC1 (stereo unspecified)	20	-8	0	-1	-1	-16
CN1CCc2nc(SCC(=O)Nc3cccc(F)c3)c(C#N)c(-c3cccs3)c2C1	15	-5	55*	-3	-14	3
Cc1ccc(-c2nn(-c3ccccc3)cc2/C=N/n2c(-c3cccs3)n[nH]c2=S)cc1	-11	-2	17	55*	9	46
Cc1cc(C)nc(/N=C(\N)Nc2ccc(S(=O)(=O)Nc3nc(C)cc(C)n3)cc2)n1	10	-5	-7	1	-5	-11
CCC(=O)N1CCc2cc(S(=O)(=O)CCC(=O)NCc3cccc(OC)c3)ccc21	33	-10	-7	0	1	-8
O=C(Nc1cccc(-c2cn3ccccc3n2)c1)c1ccccc1	-7	23	-9	-7	10	8
O=[N+]([O-])c1c(NCCCO)cc(Sc2ccc(Cl)cc2)c2nonc12	·	-9	51	2	0	88*
Cc1cc(Br)ccc1NC(=O)CN1C(=O)C2C3CC(c4ccccc4)C(C3)C2C1=O (stereo unspecified)	5	0	56*	8	10	22
O=C(/C=C/c1ccc([N+](=O)[O-])cc1)NCc1cccnc1	14	7	-10	-4	95*	-14
COc1cccc(-n2nc(C(N)=O)c(O)cc2=O)c1	16	-4	1	-1	-5	4
CCN1CCN(c2cc(C)c3cc(NC(=O)CCC(=O)Nc4ccc(OC)c(OC)c4)ccc3n2)CC1	11	10	13	-6	-6	1
COc1ccccc1NS(=O)(=O)c1ccc(N/N=C(\C)C(C)C)c([N+](=O)[O-])c1	-24	-1	18	2	78*	18
SMILES	Mdm2-MdmX inh	Calb FLC	T cruzi repl	SKKanGAS inh	Beta cell apopt	CSC inhib
Cc1ccccc1C(=O)NCC(=O)N1CCN(C/C=C/c2ccccc2)CC1	-7	·	·	·	8	-5
Cc1cnc(NC(=O)c2ccc(-c3ccc([N+](=O)[O-])cc3)o2)s1	32	·	·	·	6	-12
COc1ccc2c(c1)c(CC(=O)Nc1cc(C)ccc1C)c(C)n2C(=O)c1ccc(Cl)cc1	18	1	60*	21	4	9
COc1cccc(/C=N/n2nnnc2N)c1OCc1ccccc1Cl	12	15	-1	-10	-2	5
N#C/C(=C\c1c(Cl)cccc1Cl)c1nn(-c2ccccc2)c(-n2cccc2)c1C#N	-8	4	59*	6	26	64
Cc1cc(C)c2c(C(C)(C)C)nn(-c3ccccc3)c2n1	4	2	-18	60*	-8	5
CN1Cc2cccc3c2C(Cc2ccccc2S3)C1 (stereo unspecified)	23	-18	58*	-12	-11	-11

High-throughput results from PubChem BioAssay.
